# High-throughput results as filed in PubChem.
# The list is not random: actives were taken first. Their share in the collection is about 5.4%.
# CSC inhib = cancer stem cell inhibition; cancer stem cell-like cells viability, luminescence; inhibition, % at 7.5 µM; 1.1% of 300,000 active; AID 2717; in the data active = inhibition above about 75%; inconclusive = no clear call, values can overlap the other calls; tested in HMLE shEcad cells
# T cruzi repl = blocks replication of Trypanosoma cruzi; T. cruzi beta-gal in NIH3T3, luminescence, 90 h; inhibition, % (concentration not given with the values); 1.4% of 300,000 active; AID 1885;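 active = mean inhibition across valid replicates above about 55%, limit read from the data; inconclusive = mean below that limit but half or more replicates reach it; inactive = mean below it, under half of replicates reach it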;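 also: signal also drops with host cell toxicity which is not excluded here; 0% = plate median of DMSO wells and 100% = zero luminescence signal; higher percent means less beta-gal luminescence so fewer parasites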
#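 Material: NIH/3T3 host cells with β-galactosidase reporter T. cruzi; Input: 5,000 host fibroblasts per well; Medium: DMEM, 2% fetal bovine serum; Compound: 50 nL DMSO compound solution per well; Schedule: 3 h host attachment, then at least 90 h co-culture; Detection: luminescent β-galactosidase signal after 60 min lysis.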
# SKKanGAS inh = SKKanGAS growth inhibition; S. pyogenes SKKanGAS, kanamycin growth, BacTiter-Glo, 6 h; inhibition, % at 7.5 µM; 1.3% of 300,000 active; AID 1662;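 active = mean replicate score, as percent of positive control median, at least 50; inconclusive = mean below 50 but one replicate at or above 50; inactive = mean and every replicate below 50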;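 also: strain carries kanamycin resistance gene driven by streptokinase promoter and grows in 40 µg/ml kanamycin; loss of luminescence reflects streptokinase promoter inhibition or plain growth inhibition; 0% = median of DMSO wells and 100% = positive control at its reference dose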
# Mdm2 MdmX PPI = disrupts the human Mdm2-MdmX interaction | O15151+Q00987 | SaOS-2 split-luciferase Mdm2/MdmX complementation, luminescence | inhibition, % at 8 µM | 3% of 330,000 active | AID 485346;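 active = inhibition of at least 50% at 8 µM in the primary screen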
# Target sequence (O15151 whole entry, looked up): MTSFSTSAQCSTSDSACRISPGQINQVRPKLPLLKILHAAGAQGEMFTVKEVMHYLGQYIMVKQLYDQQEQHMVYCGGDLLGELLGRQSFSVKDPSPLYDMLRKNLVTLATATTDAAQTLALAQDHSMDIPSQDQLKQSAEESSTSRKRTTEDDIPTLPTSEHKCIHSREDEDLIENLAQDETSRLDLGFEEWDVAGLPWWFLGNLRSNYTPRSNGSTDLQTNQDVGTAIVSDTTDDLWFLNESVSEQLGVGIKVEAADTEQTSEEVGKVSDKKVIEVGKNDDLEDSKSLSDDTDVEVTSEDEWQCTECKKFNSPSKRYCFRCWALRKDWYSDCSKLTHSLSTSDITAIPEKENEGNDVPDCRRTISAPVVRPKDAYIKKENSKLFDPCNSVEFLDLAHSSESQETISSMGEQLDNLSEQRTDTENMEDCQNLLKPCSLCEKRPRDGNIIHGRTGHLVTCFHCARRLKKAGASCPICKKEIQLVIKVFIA
# Target sequence (Q00987 whole entry, looked up): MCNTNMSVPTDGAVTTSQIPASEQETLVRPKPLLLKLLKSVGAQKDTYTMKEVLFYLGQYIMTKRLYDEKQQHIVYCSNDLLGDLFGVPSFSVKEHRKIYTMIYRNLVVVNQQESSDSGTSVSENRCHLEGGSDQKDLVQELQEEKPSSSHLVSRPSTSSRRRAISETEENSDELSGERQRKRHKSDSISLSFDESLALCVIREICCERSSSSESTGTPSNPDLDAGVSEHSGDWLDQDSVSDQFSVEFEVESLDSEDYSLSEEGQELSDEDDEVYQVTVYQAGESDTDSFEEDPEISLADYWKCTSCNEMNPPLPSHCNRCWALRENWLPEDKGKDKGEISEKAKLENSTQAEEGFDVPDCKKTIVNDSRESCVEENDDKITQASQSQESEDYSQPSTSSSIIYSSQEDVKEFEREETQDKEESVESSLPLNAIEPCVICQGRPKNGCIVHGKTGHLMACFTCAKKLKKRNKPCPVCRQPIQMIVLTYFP
# aSyn 5UTR inh = MLPCN primary screen, SNCA 5' untranslated region; alpha-synuclein 5'UTR reporter, inhibitor activity; 0.82% of 300,000 active; inhibition, % (tested at 7.5 µM); in the data active = inhibition above about 60%; inconclusive = no clear call, values can overlap the other calls;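 also: H4 neuroglioblastoma cells stably carrying SNCA 5'UTR luciferase fusion; 0% = DMSO wells and 100% = positive control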
# Numbers without * were called inactive; ? = inconclusive; nt = no result shown.
SMILES,CSC inhib,T cruzi repl,SKKanGAS inh,Mdm2 MdmX PPI,aSyn 5UTR inh
COc1ccc(-c2cn3cc(C)ccc3n2)cc1F,-9,11,-18,16,77*
COc1cccc(CC2(CO)CCCN(C/C=C/c3ccccc3OC)C2)c1 (centres undefined),33,63*,5,18,6
N#Cc1c(N2CCN(C(=O)c3ccccc3Cl)CC2)nc(-c2ccccc2)c2c1CCCC2,27,57*,26,4,0
O=C(Cn1nc(C(=O)O)c2ccccc2c1=O)Nc1ccc(Cl)c(S(=O)(=O)N2CCOCC2)c1,0,nt,nt,21,nt
Cc1cccc2sc(NC(=O)c3ccc(NS(=O)(=O)c4cccs4)cc3)nc12,60,-1,79*,-1,-1
Cc1ccc(S(=O)(=O)Nc2ccc(C(OC(=O)c3ccccc3[N+](=O)[O-])(C(F)(F)F)C(F)(F)F)cc2)cc1,107*,19,42,13,2
CC(C)CCSc1nc(N2CCOCC2)c2c(c1C#N)CC(C)(C)OC2,nt,67*,0,-10,?
CN(C(=O)CSc1nc2ccccc2o1)C1CCCCC1,nt,nt,nt,-144,nt
Cc1cc(C)c2c(N)c(C(=O)c3ccccc3)sc2n1,-2,66*,46,8,41
COc1cc(/C=C/C(=O)c2ccc(NS(=O)(=O)c3ccc(C)cc3)cc2)cc(OC)c1O,80*,-19,43,nt,-26
Cc1ccccc1C(=O)N/N=C/c1cccc2ccccc12,5,7,3,-21,-72
Cc1ccc(SC[C@H](C)CN2CC[C@H](C(C)(C)C)CCC2=O)cc1,76*,29,15,-13,-9
CC1=NN(c2ccccc2)C(=O)/C1=C/c1c(O)n(-c2ccc(F)cc2)[nH]c1=O,87*,-21,38,-9,-134
C[C@@H]1CC[C@]2(C(=O)O)CC[C@]3(C)C(=CCC4[C@@]5(C)CC[C@H](O)[C@@](C)(C(=O)O)C5CC[C@]43C)C2[C@]1(C)O (some centres undefined),-14,nt,nt,-4,nt
O=C(COc1ccccc1)NNC(=S)NC(=O)c1ccccc1,nt,-9,75*,31,-12
COc1cc(OC)cc(-c2sc3ccc(OC)cc3c2C#CCO)c1,102*,nt,nt,8,nt
Cc1cc(/C=N/n2cnnc2)c(C)n1-c1ccccc1,0,22,-1,29,7
COc1ccc(O)c(/C=N/NC(=O)c2c(C)nnn2-c2nonc2N)c1,nt,-1,5,33,64*
C/C(=N\OC(=O)c1ccc(Br)cc1)c1ccccn1,18,-10,-6,-15,4
CC(C)Nc1cc(C(C)(C)C)nc2c(-c3ccccc3)cnn12,49,nt,89*,24,nt
C/C(=N\OCc1cccc(C(=O)O)c1)c1ccc(Cl)cc1,8,5,13,17,104*
COc1ccc(-c2oc(NC(=O)CSc3ncn[nH]3)c(C#N)c2-c2ccc(OC)cc2)cc1,56,21,70*,48,6
CN(C)S(=O)(=O)c1cccc(NC(=O)CCc2nc3cc(S(=O)(=O)N4CCOCC4)ccc3n2C)c1,-7,-4,31,5,3
FC(F)(F)c1cc(-c2ccccc2)nc(N2CCCCC2)n1,5,7,84*,24,22
COc1ccc(C)cc1Nc1n[n+](-c2ccccc2)c(-c2ccc(OC)c(OC)c2OC)s1,6,55*,3,39,-22
SMILES,CSC inhib,T cruzi repl,SKKanGAS inh,Mdm2 MdmX PPI,aSyn 5UTR inh
O=C(Nc1nnc(-c2ccc3c(c2)CCCC3)o1)C1COc2ccccc2O1 (centres undefined),31,-1,99*,-7,-39
CCCCC(=O)OCc1c(-c2ccccc2)ncc2ccccc12,-14,nt,nt,10,nt
c1ccc2sc(Sc3ncnc4sccc34)nc2c1,13,39,0,44,-8
CCOC(=O)N1CCN(C(=O)CC(C(=O)N2CCc3ccccc32)n2ccnc2)CC1 (centres undefined),nt,63*,5,-13,-18
CC(NS(=O)(=O)c1ccc(CCC(=O)N2CCN(C)CC2)cc1)c1ccccc1 (centres undefined),5,72*,1,3,24
COc1ccccc1N=Nc1nc(-c2ccccc2)c(-c2ccccc2)[nH]1,60,46,67*,nt,-16
CC(=O)N1c2ccccc2CCc2ccc([N+](=O)[O-])cc21,-8,-16,-11,-17,-3
O=C(Cc1nnc(NC(=O)Nc2ccc(F)cc2)s1)Nc1ccccc1,-8,-24,-30,10,4
S=C(Nc1ccc(Oc2ccccc2)cc1)NC1CCCC1,17,4,4,-4,-9
Cc1ccc(OCC(=O)Nc2ccc(N3CCCC3)cc2)cc1C,4,24,-2,9,21
CC1CCN(c2c(NCc3ccc(C(=O)N(C)C4CCCCC4)cc3)c(=O)c2=O)CC1,nt,10,3,-11,22
Cc1ccc(S(=O)(=O)NC(=O)Nc2cc(C)no2)cc1,-10,-5,-7,12,-3
COc1cc(OC)c(OC)cc1CNCc1ccco1,6,-9,0,-17,9
CC(C)(C)c1ccc(Oc2ccc(NC(=O)c3ccccc3C(=O)O)cn2)cc1,21,7,4,23,86*
CCc1ccc(CN(C)CCc2ccccn2)cc1,-3,63*,0,0,-10
CC[C@@]1(C(=O)OC)N[C@H](CN(C)S(=O)(=O)c2ccc(C(F)(F)F)cc2)[C@@H]2C(=O)N(C)C(=O)[C@@H]21,nt,nt,nt,-11,nt
S=C(Nc1ccccc1)Nc1ccc(OCc2ccc(Cl)cc2Cl)cc1,nt,-15,-2,23,96*
Cc1nc(NC(=O)c2ccc(Cl)cc2)sc1-c1csc(Nc2cccc(F)c2)n1,12,-24,73*,nt,-61
Cc1c(C(=O)N/N=C/c2cccc(O)c2)nnn1-c1nonc1N,-8,4,6,-9,-16
COc1cc(OC)c(N2CC(C(=O)Nc3cccc(C(=O)NC4CC4)c3)CC2=O)cc1Cl (centres undefined),nt,nt,nt,-8,nt
COc1ccc(OCC(=O)Nc2ccc(C(=O)Nc3ccccc3C(=O)O)cc2)cc1,10,-15,21,15,13
COc1cccc2sc(=NC(=O)CS(=O)(=O)c3ccc(F)cc3)n(C)c12,6,55*,-2,10,-2
OCCN1CCN(Cc2cccc(Oc3ccc(Cl)cc3)c2)CC1,62,61*,-12,10,-24
O=C1CC(NS(=O)(=O)c2ccc([N+](=O)[O-])cc2)CN1c1cccc(F)c1 (centres undefined),-20,65*,7,20,24
CCc1ccc(NS(=O)(=O)c2c(C(=O)N3CCOCC3)c(C)n(C)c2C)cc1,-16,-20,-1,16,19
Cc1noc2ncnc(Sc3ccc(Br)cc3)c12,50,62*,6,30,-23
